GSTO1 inh: counter-screen for RBBP9 inhibitors: inhibitors of human GSTO1; AID 1974; actives 1.1% (n = 300,000); P78417; inhibition, % at 5.96 µM; recombinant GSTO1, activity-based probe fluorescence polarization;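 active = inhibition above the campaign mean inhibition plus 3 SD, cut at about 35% in these data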;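 note: 0% = GSTO1-1 with DMSO and 100% = wells lacking GSTO1-1 enzyme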
Target sequence (P78417 whole entry, looked up): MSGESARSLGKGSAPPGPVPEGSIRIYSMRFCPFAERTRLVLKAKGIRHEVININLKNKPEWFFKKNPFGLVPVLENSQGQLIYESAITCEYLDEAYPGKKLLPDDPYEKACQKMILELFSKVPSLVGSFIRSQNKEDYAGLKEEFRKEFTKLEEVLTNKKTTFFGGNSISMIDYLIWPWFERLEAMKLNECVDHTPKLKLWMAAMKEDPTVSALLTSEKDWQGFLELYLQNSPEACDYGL
PAD4 FP inh: blocks human protein arginine deiminase 4. recombinant PAD4, RCA probe fluorescence polarization. inhibition, % at 6.36 µM. actives 0.41% (n = 330,000);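 active = percent inhibition above a cutoff equal to the mean of all tested compounds plus 3 SD, cut at about 15% in these data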;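 note: 0% = PAD4 with RCA probe and DMSO and 100% = probe without PAD4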
Apaf-1 inh: inhibitors of human Apaf-1 apoptosome. reconstituted apoptosome caspase-3 activity, DEVD-Rh110 fluorescence. AID 489030. inhibition, % at 20 µM. actives 0.71% (n = 330,000); active = inhibition of at least 40% at 20 µM;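 note: plate controls were DMSO wells for no effect and DEVD-CHO caspase inhibitor wells for full effect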
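Material: reconstituted apoptosome with Apaf-1, cytochrome c, caspase-9, procaspase-3, dATP / Buffer or medium: pH 7.5 Hepes buffer with CHAPS, BSA, DTT / Also added: cytochrome c with DEVD-Rh110 / Schedule: compound with Apaf-1, dATP, procaspase-3 30 min, then 50 min reaction, room temperature / Technique: rhodamine 110 fluorescence at Ex 480/Em 540 nm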
UCH37 inh: human UCH37 deubiquitinating enzyme inhibition; Q9Y5K5; purified proteasome/UCH37, Ub-AMC cleavage fluorescence; inhibition, % (test concentration not listed); actives 0.33% (n = 330,000); AID 588478;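 active = mean inhibition over replicate wells above about 20%, limit read from the data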;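 note: 0% = compound-free wells with enzyme and 100% = wells lacking proteasome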
Target sequence (Q9Y5K5 whole entry, looked up): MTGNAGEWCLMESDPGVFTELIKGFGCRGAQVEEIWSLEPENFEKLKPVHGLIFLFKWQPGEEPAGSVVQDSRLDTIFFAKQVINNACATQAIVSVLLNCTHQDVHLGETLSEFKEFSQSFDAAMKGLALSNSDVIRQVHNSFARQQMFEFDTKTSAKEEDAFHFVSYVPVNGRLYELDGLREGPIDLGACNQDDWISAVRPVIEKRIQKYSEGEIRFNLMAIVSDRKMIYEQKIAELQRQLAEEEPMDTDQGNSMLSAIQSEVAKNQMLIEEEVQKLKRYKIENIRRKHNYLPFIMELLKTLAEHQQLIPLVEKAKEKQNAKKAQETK
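Material: human UCH37 enzyme supplied as purified proteasome complex / Amount: 0.15 nM proteasome as dispensed / Buffer or medium: pH 7.4 Tris-HCl (50 mM) with ovalbumin, ATP-MgCl2, DTT / Times: preincubation 30 min, reaction 25 min, room temperature / Technique: AMC fluorescence from Ub-AMC cleavage, excitation 355 nm, emission 460 nm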
Fh CTSL1 inh: cathepsin L1 inhibition, PFM18AAP counter-screen. actives 0.49% (n = 300,000). AID 1906. recombinant F. hepatica cathepsin L1, Z-Leu-Arg-MCA fluorescence. inhibition, % at 5.96 µM;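 active = inhibition above the mean of all tested compounds plus 3 SD, set per screening campaign, cut at about 17% in these data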;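 note: 0% = plate median of test compound wells and 100% = 1 µM Z-Phe-Ala-diazomethylketone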
PP5 inh: inhibitors of human protein phosphatase 5 (PP5) | P53041 | purified PP5c, OMFP substrate fluorescence | inhibition, % at 6.7 µM | actives 0.18% (n = 320,000) | AID 1987;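 active = inhibition above the campaign's mean inhibition across all tested compounds plus 3 SD, cut at about 9.5% in these data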;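 note: 0% = DMSO only and 100% = 100 µM cantharidin control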
* hit, by the source's call; ! = not confirmed by another sample. In the library only some 2% were active in any assay of this set; here they are far more common.

Screening NC(=O)C1CCN(c2ccc3c(c2)S(=O)(=O)c2ccccc2C3=O)CC1 returned GSTO1 inh -8, PAD4 FP inh -1, Apaf-1 inh -1, UCH37 inh 2, Fh CTSL1 inh -1 and PP5 inh -3.
For O=C(Cc1cc(=O)[nH][nH]1)N/N=C/C=C/c1ccccc1 the results were GSTO1 inh 36*!, PAD4 FP inh -3, Apaf-1 inh 48*!, Fh CTSL1 inh 5 and PP5 inh -2.
Screening COc1ccc([N+](=O)[O-])cc1NC(=O)c1ccc(Br)s1 returned GSTO1 inh -19, PAD4 FP inh -16, Apaf-1 inh -10, UCH37 inh 0, Fh CTSL1 inh 18* and PP5 inh 0.
O=C(/C=C/c1ccccc1)NNC1=NS(=O)(=O)c2ccccc21 was read as GSTO1 inh -7, PAD4 FP inh -3, Apaf-1 inh 9, UCH37 inh 23*, Fh CTSL1 inh 8 and PP5 inh 1.
Screening CCOc1ccccc1C=NNC(=O)CNC(=O)COc1ccccc1 returned UCH37 inh 1.
`COc1cccc2c1OC(=NO)C(C(=O)Nc1cccc(C)c1C)C2` (configuration not stated) gave UCH37 inh 6.
Screening COc1ccc(/C(C)=N/OC/C(O)=C(\C#N)c2nc3ccccc3[nH]2)cc1OC returned GSTO1 inh 20, PAD4 FP inh -1, Apaf-1 inh -1, Fh CTSL1 inh 11 and PP5 inh -6.
CCc1cc2c(SCC(=O)O)ncnc2s1 was read as GSTO1 inh -4, PAD4 FP inh 2, Apaf-1 inh -5, UCH37 inh 1, Fh CTSL1 inh -2 and PP5 inh 7.
`COc1ccc(C2SCC(=O)N2CCCN(C)C)cc1` (configuration not stated) gave GSTO1 inh 2, PAD4 FP inh -1, Apaf-1 inh 5, UCH37 inh 34*, Fh CTSL1 inh -5 and PP5 inh 4.
For Cc1ccccc1OC(C)C(=O)NC1CCCC1 (configuration not stated) the results were GSTO1 inh 6, PAD4 FP inh 0, Apaf-1 inh 7, UCH37 inh 28*, Fh CTSL1 inh 5 and PP5 inh 1.
O=C(NN=C1CCS(=O)(=O)c2ccc(F)cc21)c1ccccn1 was read as UCH37 inh 2.
C/C(C=NN1CCN(c2ccccc2)CC1)=C/c1ccco1 was read as UCH37 inh 1.
For COc1ccc(CCN2CCC(Nc3nc4ccccc4n3Cc3ccc(F)cc3)CC2)cc1 the results were GSTO1 inh 3, PAD4 FP inh -3, Apaf-1 inh 56*, UCH37 inh 4, Fh CTSL1 inh 2 and PP5 inh 0.
Screening Cc1occc1C(=O)NN=Cc1ccc(Cl)c([N+](=O)[O-])c1 returned UCH37 inh 2.
For CCOc1ccccc1CNC(=O)Cn1c(=O)oc2ccccc21 the results were GSTO1 inh 1, PAD4 FP inh 3, Apaf-1 inh 0, UCH37 inh 2, Fh CTSL1 inh 20* and PP5 inh -1.
`O=C(NN=Cc1ccc(F)cc1)c1cccc(NC(=O)c2ccc(F)cc2)c1` gave UCH37 inh -9.
`O=c1ccsn1Cc1ccccc1` gave GSTO1 inh -3, PAD4 FP inh 6, Apaf-1 inh 5, UCH37 inh 2, Fh CTSL1 inh 24* and PP5 inh 1.
`Cc1ccc(C(=O)CSc2nnc(-c3ccco3)n2C)cc1` gave GSTO1 inh 12, PAD4 FP inh 1, Apaf-1 inh 7, UCH37 inh -2, Fh CTSL1 inh -3 and PP5 inh 1.
Screening Cc1ccc(NC(=O)CN(C)C(=O)C(C)OC(=O)CNC(=O)c2ccc(Cl)c([N+](=O)[O-])c2)cc1 (configuration not stated) returned GSTO1 inh 5, PAD4 FP inh 4, Apaf-1 inh 9, UCH37 inh 2, Fh CTSL1 inh 28* and PP5 inh 0.
`COc1ccc(C(=O)Oc2cc(C=NNS(=O)(=O)c3ccc(C)cc3)ccc2OC)cc1` gave UCH37 inh -1.
Screening Cc1onc(-c2ccccc2Cl)c1C(=O)NN=C(N)COc1ccc(Cl)cc1 returned UCH37 inh 4.
For O=C(CSc1nnc(SCc2ccc(Cl)cc2)s1)c1ccc2c(c1)OCO2 the results were GSTO1 inh 1, PAD4 FP inh -1, Apaf-1 inh 4, UCH37 inh 22*, Fh CTSL1 inh -7 and PP5 inh 2.
Screening O=C(Nc1ccc2c(c1)CCC2)C1CCN(c2c3c(nc4ncnn24)CCC3)CC1 returned GSTO1 inh 0, PAD4 FP inh 0, Apaf-1 inh -3, UCH37 inh 0, Fh CTSL1 inh -1 and PP5 inh 1.
`CC(C)c1onc(C(=O)NCc2ccccc2)c1[N+](=O)[O-]` gave GSTO1 inh 37*, PAD4 FP inh -2, Apaf-1 inh -34, UCH37 inh -2, Fh CTSL1 inh 18* and PP5 inh -2.

Bioassay records deposited in PubChem by several laboratories.
